Measurements gathered from unrelated publications.
Compare with care: the assays were run in different laboratories.
Observed: cell growth or viability

SMILES | cell line | test | conditions | IC50 [µM]
CC(=O)Oc1ccc2c(c1)C(C)=CC(C)(C)N2Cc1ccccc1 | Hep3B | MTT | 72 h | 8
Cc1[nH]c(/C=C2\C(=O)Nc3ccc(S(=O)(=O)N(C)c4cccc(Cl)c4)cc32)c(C)c1C(=O)N1CCN(C)CC1 | Rh41 |  | 72 h | 1.84
O=C(O)CCCc1ccccc1 | PSN1 | MTT | 72 h | > 50
FC(F)(F)c1ccc(C(c2c[nH]c3ccccc23)c2c[nH]c3ccccc23)cc1 | PPC-1 | ATP luminescence | 22 h | 17.6
O=C(Nc1ccc2[nH]ncc2c1)c1cccc(NC(=S)Nc2cc(C(F)(F)F)cc(C(F)(F)F)c2)c1 | KM12 | ATP luminescence | 72 h | 19.6
COC(=O)/C=C/C=C/c1ccc2c(c1)OCO2 | COR-L23 | SRB |  | 95.6
O=C(Nc1ccc(Br)cc1)Nc1cccc(C(=O)Nc2ccc3[nH]ncc3c2)c1 | KM12 | ATP luminescence | 72 h | > 50
CCCCC(C(=O)COc1c(F)c(F)cc(F)c1F)n1cc([C@@](C)(NCc2ccc3ncccc3c2)C2CC2)nn1 (stereo partly shown) | BESM |  | 72 h | > 10
O=C1NCCc2[nH]c(-c3ccncc3)cc21 | SR |  |  | 0.286
O=C(Nc1cccc(Cl)c1)Nc1cccc(C(=O)Nc2ccc3[nH]ncc3c2)c1 | KM12 | ATP luminescence | 72 h | > 50
COc1cc(N2CCC(N3CCN(C)CC3)CC2)ccc1Nc1ncc(Cl)c(Nc2ccccc2S(=O)(=O)C(C)C)n1 | Rh41 |  | 72 h | 0.07
CCCCC(C(=O)COc1c(F)c(F)cc(F)c1F)n1cc([C@@](C)(NCc2ccc3ncccc3c2)C(C)C)nn1 (stereo partly shown) | BESM |  | 72 h | > 10
CN1C(=O)/C(=N\NC(=O)c2cc3ccccc3[nH]2)c2ccccc21 | ZR75 |  |  | 1.53
O=C(Nc1ccccc1)Nc1cccc(C(=O)Nc2ccc3[nH]ncc3c2)c1 | KM12 | ATP luminescence | 72 h | > 50
O=C1Nc2ccc(Cl)cc2/C1=N/NC(=O)c1cc2ccccc2[nH]1 | ZR75 |  |  | 18
O=C(/C=C/C=C/c1ccc2c(c1)OCO2)N1CCCCC1 | COR-L23 | SRB |  | 74.8

SMILES | cell line | test | conditions | IC50 [µM]
CCC(C(=O)COc1c(F)c(F)cc(F)c1F)n1cc([C@@](C)(NCc2ccc3ncccc3c2)C(C)C)nn1 (stereo partly shown) | BESM |  | 72 h | > 10
CC(C)C(=O)Nc1ccc([N+](=O)[O-])c(C(F)(F)F)c1 | Hep3B | CCK-8 | 48 h | > 50
Cc1cc(Nc2ncc(Cl)c(Nc3ccccc3S(=O)(=O)C(C)C)n2)c(OC(C)C)cc1C1CCNCC1 | Rh41 |  | 72 h | 0.35
COc1cc(C2Oc3cc([C@H]4Oc5cc(O)cc(O)c5C(=O)[C@@H]4O)ccc3OC2CO)ccc1O (stereo partly shown) | Hep3B | CCK-8 | 72 h | 7.21
O=C(Nc1ccc2[nH]ncc2c1)c1cccc(NC(=S)Nc2ccc(F)cc2F)c1 | KM12 | ATP luminescence | 72 h | 30.6
C[C@H]1O[C@@H](n2cc(F)c(=O)[nH]c2=O)[C@H](O)[C@@H]1O | Hep3B | CCK-8 | 48 h | 13.2
COc1ccc2c(c1)/C(=N/NC(=O)c1cc3ccccc3[nH]1)C(=O)N2 | ZR75 |  |  | 17.9
CCC(C(=O)COc1c(F)c(F)cc(F)c1F)n1cc([C@](C)(CC(C)C)NCc2ccc3ncccc3c2)nn1 (stereo partly shown) | BESM |  | 72 h | > 10
CC(C)C[C@H](NC(=O)[C@H](Cc1ccccc1)NC(=O)c1cnccn1)B(O)O | CAKI-2 | ATP luminescence |  | 0.024
O=C(Nc1ccc2[nH]ncc2c1)c1cccc(NC(=O)c2cc(C(F)(F)F)ccc2F)c1 | KM12 | ATP luminescence | 72 h | 26.8
O=C1Nc2ccc(F)cc2/C1=N/NC(=O)c1cc2ccccc2[nH]1 | ZR75 |  |  | > 30
O=C(Nc1cccc(C(=O)Nc2ccc3[nH]ncc3c2)c1)Nc1ccccc1C(F)(F)F | KM12 | ATP luminescence | 72 h | 43.7
COc1cc(Nc2nccc(-c3cnn4nc(OC)ccc34)n2)cc(C(F)(F)F)c1 | CAKI-2 | ATP luminescence |  | 0.2
CN1CCN(CC(=O)Nc2cccc(C(=O)Nc3ccc4[nH]ncc4c3)c2)CC1 | KM12 | ATP luminescence | 72 h | > 50
CN1C(=O)/C(=N\NC(=O)c2cc3ccccc3[nH]2)c2cc(Br)ccc21 | ZR75 |  |  | 1.01
